MT stabilize HCS: microtubule stabilization, imaging screen. 0.83% of 200,000 active. AID 2205. HeLa tubulin immunostaining HCS, 24 h; share of cells brighter than vehicle mean+2SD. % tubulin-high responders, % at 10 µM;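 active = plate Z-score above 3 for both tubulin-high and condensed-nucleus cell shares, with cell loss under 80%, at 10 µM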;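 also: anti alpha tubulin signal scored within the nucleus-defined area of each cell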
RAM inhibit: blocks the yeast RAM network; S. cerevisiae dse1pr::URA3 reporter, 5-FOA growth OD615, 2 d; analog-sensitive cbk1-as2 kinase mutant strain; 1.8% of 190,000 active; inhibition, % at 50 µM;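 active = inhibition above a set limit, 3 SD over mean compound inhibition, cut at about 8.4% in these data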;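 also: 0% = DMSO-only wells with no growth and 100% = 10 µM 1-NA-PP1 full growth; inhibition rescues growth on 5-FOA so higher OD means more RAM inhibition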
Yeast life ext: extends the lifespan of yeast. S. cerevisiae growth with nicotinamide, OD615; deaD strain in restrictive glucose medium. 0.68% of 130,000 active. inhibition of the nicotinamide effect, % at 10 µM;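 active = inhibition above a set limit, placed 3 SD over the median of all compounds, cut at about 26% in these data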;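 also: 0% = nicotinamide-treated wells and 100% = cells grown without nicotinamide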
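Buffer or medium: CSMM-D glucose medium, restrictive; test system: modified budding yeast, DeaD strain; compound: single dose 10 µM compound, 0.25% DMSO; schedule: culture preincubation 4 h, compound exposure 48 h, both 30 °C; detection: optical density (absorbance) at 615 nm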
Efa HMGR inh: E. faecalis class II HMG-CoA reductase inhibition; purified E. faecalis HMGR, NADPH absorbance 340 nm kinetic; inhibition, % at 10 µM; 0.41% of 190,000 active; AID 1066;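 active = inhibition above a set limit, the median over all tested compounds plus 3 SD, cut at about 9.5% in these data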;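 also: enzyme runs in reverse so mevalonate oxidation gives rising NADPH absorbance; 0% = complete reaction with DMSO and 100% = background rate lacking mevalonate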
BB579 growth dn: chemicals that inhibit yeast BB579 growth in restrictive medium (lifespan-shortening candidates) | S. cerevisiae BB579 growth, OD615, 48 h | inhibition, % at 10 µM | 0.51% of 140,000 active | AID 804;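 active = inhibition above a set limit, 3 SD over the mean compound inhibition, cut at about 44% in these data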
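Assay system – yeast BB579 (DeaD) · Dosing – single compound dose of 10 µM, 0.25% DMSO final · Detection – OD615 turbidity measurement · Buffer or medium – CSMM-D restrictive synthetic medium containing dextrose (glucose) · Benchmarks – positive control amphotericin B 10 µg/mL · Incubation – 48 h exposure, 30 °C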
b-catenin transl: modulators of beta-catenin nuclear translocation; HeLa beta-catenin nuclear translocation, immunofluorescence imaging; nuclear translocation activity, % at 5 µM; 0.3% of 190,000 active; AID 1665;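 active = nuclear translocation activity above 50% at 5 µM, with a well cell count of 50 or more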;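 also: per-cell ratio of nuclear to cytoplasmic median beta-catenin stain intensity; plate controls were DMSO negative control for no effect and GSK-3 inhibitor IX positive control for full effect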
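Signal – beta-catenin immunofluorescence imaging with DAPI · Test system – human HeLa cell line · Dosing – 5 µM primary single dose, 0.1% DMSO, 0.02–20 µM confirmation series · Measure – % activation, nuclear-to-cytoplasmic median beta-catenin signal ratio per cell · Incubation – 24 h compound exposure at 37°C, 5% CO2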
An asterisk follows results filed as active; / = no result given. An excerpt weighted towards active compounds, which were near 3.5% of everything screened.

SMILES | MT stabilize HCS | RAM inhibit | Yeast life ext | Efa HMGR inh | BB579 growth dn | b-catenin transl
CCc1nc(N)nc(N)c1-c1ccc(Cl)cc1 | 3 | 0 | 8 | 15* | -58 | /
Cc1nn(C)c(Cl)c1C(=O)NCC(=O)Nc1ccc(C(C)C)cc1 | 8 | -1 | / | 0 | / | -1
COc1ccc(C(=O)NC(=S)NNC(=O)c2cnccn2)cc1 | 5 | 6 | 2 | 1 | 81* | 1
CCCCn1c(SCC(=O)Nc2nccs2)nc2ccccc2c1=O | 1 | 3 | -19 | -1 | -58 | /
COc1ccc(S(=O)(=O)N2c3ccccc3OCC2C)cc1 (stereo not drawn) | 18* | 2 | / | -8 | / | 111*
CCCCCn1c(SCC(=O)OCC)nc2cc(C(=O)NCc3ccco3)ccc2c1=O | 7 | 11* | -1 | 1 | -33 | 2
CCCOCc1ccc(O)c2ncccc12 | / | / | / | / | / | 1
Oc1ccc2ccccc2c1C=NC1CCCCC1 | 7 | 1 | / | -4 | / | -2
Cc1ccc(N2CC(C(=O)Nc3ccc(C)c(S(=O)(=O)N(C)C)c3)CC2=O)cc1 (stereo not drawn) | 2 | 0 | / | -7 | / | 0
COCCNC(=S)N(CCc1c(C)[nH]c2ccc(Cl)cc12)Cc1cccs1 | 3 | 9.8* | / | -2 | / | -2
O=C(CCN1CCN(c2ccccc2)CC1)Nc1ccc2c(c1)OCO2 | 4 | 3 | -1 | 1 | -39 | -2
CC(C)(CC(=O)O)CC(=O)Nc1cc(C(F)(F)F)cc(C(F)(F)F)c1 | / | / | / | / | / | -1
O=C(NCc1cccc(C(F)(F)F)c1)C1CC(c2c(Cl)cccc2Cl)=NO1 (stereo not drawn) | 37* | 5 | -25 | -8 | -27 | 44
COc1ccccc1OCCC(=O)OCC(=O)Nc1cccc(Br)c1 | 1 | 1 | -7 | -10 | -12 | -2
O=c1c2c3c(sc2nc(N2CCNCC2)n1CCc1ccccc1)CCCCC3 | / | / | / | / | / | 2
CCc1cc2c(SCC(=O)c3ccc(C)cc3)ncnc2s1 | 1 | 9.9* | / | 0 | -43 | /
CC(C)CC(=O)Nc1cccc(-c2csc(-c3ccccc3)n2)c1 | 3 | 10* | -14 | -3 | -56 | 2
CCOc1ccc(-c2nc3ccccc3c(=O)o2)cc1 | 4 | 2 | / | 12* | / | 0
Cc1cc(C)nc(SCc2nnc(SCC(N)=O)o2)n1 | 3 | 1 | / | -6 | / | 2
CCOc1cc(C)c(Cl)cc1S(=O)(=O)NCc1ccc2c(c1)OCO2 | 35* | 4 | 1 | -6 | -27 | 4
Cc1ccc(OCC(=O)n2nc(C)cc2C)c(Br)c1 | 5 | 2 | / | 0 | -33 | -1
CCCCn1[nH]c(-c2ccccc2)cc1=O | 2 | 0 | 32* | 0 | -22 | 1
O=C(/C=C/c1ccc(O)cc1)c1ccccc1 | / | / | / | / | / | 1
CC12C(=O)N(c3ccccc3C(=O)O)C(=O)C1C1C=CC2C1 (stereo not drawn) | 7 | 1 | 1 | -3 | -6 | -1
O=C1C=C(c2ccccc2)C(=O)N1Nc1ccccc1 | 1 | -1 | 5 | -5 | 44* | /
SMILES | MT stabilize HCS | RAM inhibit | Yeast life ext | Efa HMGR inh | BB579 growth dn | b-catenin transl
CCOC(=O)c1[nH]c2ccc(OC)cc2c1NC(=S)N1CCN(c2ccccc2OC)CC1 | 20* | -1 | -7 | 0 | -5 | 2
COC(=O)/C(C#N)=C(/Nc1ccc(F)c(Cl)c1)C(F)(F)F | / | / | / | / | / | 1
COc1ccc(OC)c(-c2cc(C(=O)N3CCCc4ccccc43)no2)c1 | 7 | 9.3* | -2 | -2 | -41 | /
COc1ccc2c(c1)sc(=N)n2C | 4 | 0 | / | -4 | / | 0
Cc1noc(C)c1COc1cccc(C(=O)Oc2ccc3c(c2)OCO3)c1 | 2 | 6 | -11 | 4 | -26 | -1
O=C1c2ccccc2-c2nc3ccccc3nc21 | 2 | 0 | -15 | -1 | 85* | -2
Cc1ccc(C2CC(c3ccccc3)=NN2C(=S)Nc2ccccc2)o1 (stereo not drawn) | 50* | 2 | -11 | -13 | 2 | /
O=[N+]([O-])c1ccc(N/N=C/c2sc(N3CCOCC3)nc2-c2ccccc2)c(S(=O)(=O)Nc2ccccc2Cl)c1 | 9 | 8.4* | / | -2 | / | 4
COc1ccccc1C(CC(=O)c1ccccc1)CC(=O)c1ccccc1 | 2 | 11* | / | -5 | / | -2
Cc1cc(C)n(-c2nnc(C)n2/N=C/c2ccco2)n1 | 1 | 0 | 3 | -2 | -21 | /
COc1ccc(C=O)cc1OS(=O)(=O)c1ccc(NC(C)=O)cc1 | 8 | 3 | 4 | -3 | -16 | 2
Cc1ccc(/C=C/C(=O)NC2CCCCCCC2)o1 | 3 | 0 | 38* | 5 | -66 | -3
COc1ccc(CNC(C)C(=O)Nc2ccc3ccccc3c2)cc1OC (stereo not drawn) | 4 | 1 | / | 3 | / | 0
COc1ccc(C(=O)Oc2cccc3cccnc23)cc1[N+](=O)[O-] | 2 | -1 | / | -2 | / | -3
O=C1/C(=C\c2ccccc2)CCc2c1[nH]c1ccccc21 | 21* | 4 | -20 | 3 | -48 | 0
COc1ccc(C(=O)/C=C/c2cc(OC)c(O)c(OC)c2)c(F)c1 | 6 | -1 | -4 | -6 | -27 | 18
CC1(C)CC(NC(=O)C23CCC(C)(C2Br)C3(C)C)CC(C)(C)N1 (stereo not drawn) | / | / | / | / | / | 1
N#Cc1nc(COc2ccccc2)oc1N1CCC(Cc2ccccc2)CC1 | 4 | 11* | 6 | 0 | -62 | -4
COc1ccc(/C=C2\CC/C(=C\c3ccc(OC)c(OC)c3)C2=O)cc1OC | 5 | 11* | 7 | -1 | -50 | 1
Cc1noc(C)c1COc1cccc(C(=O)OC(C)C(=O)Nc2ccc3c(c2)OCO3)c1 (stereo not drawn) | 26* | 0 | -4 | -1 | -86 | 95*
O=C(N/N=C/c1cccc(F)c1)c1c(O)c2ccccc2[nH]c1=O | 7 | 1 | 52* | 1 | -34 | -1
O=C(N/N=C/C(Br)=C/c1ccccc1)c1n[nH]c2c1CCC2 | 20 | -1 | -1 | 0 | -88 | 161*
Cc1ccc(NC(=S)N=Nc2c(O)n(C)c3ccc(S(=O)(=O)N4CCOCC4)cc23)cc1C | 4 | 9.4* | 2 | -4 | -37 | -1

Screening results deposited in PubChem BioAssay by several laboratories.
